ChEMBL document CHEMBL3351450 (Bioorg Med Chem, 2014)

Columns and labels:
[1] = Metabolic stability in human liver S9 fraction assessed as compound remaining at 1 uM after 15 mins by LC-MS/MS analysis; type: ADME, subcellular; conditions: read-out: Stability
Liver = experiment: Intrinsic clearance in human liver S9 fraction; type: ADME, subcellular
[2] = Metabolic stability in human liver S9 fraction assessed as compound remaining at 1 uM after 5 mins by LC-MS/MS analysis; type: ADME, subcellular; conditions: read-out: Stability
[3] = Half life in Sprague-Dawley rat at 30 mg/kg, po; type: ADME, organism-based; set-up: dose 30 mg/kg, route oral; conditions: in vivo
How it was run: (§1)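 Male SD rats, 3 per route. Oral dose given by gavage as a suspension in 0.5% Tween 80 (w/v). IV dose given via the femoral vein in DMSO/PEG-400/saline (5:65:30). Tail-vein blood drawn over 24 h and centrifuged to plasma. Parent and metabolite measured by LC–MS/MS.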

[4] = Tmax in Sprague-Dawley rat at 3 mg/kg, iv; type: ADME, organism-based; set-up: dose 3 mg/kg, route intravenous; conditions: in vivo
How it was run: (§2)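 Male SD rats, three per route. Oral gavage of a suspension in 0.5% Tween 80 (30 mg/kg). IV via femoral vein in DMSO/PEG-400/saline 5:65:30 (3 mg/kg). Tail-vein blood sampled over 24 h. Plasma stored at -20 °C and analysed by LC–MS/MS for parent and metabolite. Values reported as mean ± SD of three rats.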

[5] = Cmax in Sprague-Dawley rat at 3 mg/kg, iv; type: ADME, organism-based; set-up: dose 3 mg/kg, route intravenous; conditions: in vivo; how it was run: as §1
[6] = AUC (0 to infinity) in Sprague-Dawley rat at 3 mg/kg, iv; type: ADME, organism-based; set-up: dose 3 mg/kg, route intravenous, time infinity; conditions: plasma; how it was run: as §1
[7] = Half life in Sprague-Dawley rat at 3 mg/kg, iv; type: ADME, organism-based; set-up: dose 3 mg/kg, route intravenous; conditions: in vivo; how it was run: as §1
[8] = AUC (0 to infinity) in Sprague-Dawley rat at 30 mg/kg, po; type: ADME, organism-based; set-up: time infinity, dose 30 mg/kg, route oral; conditions: plasma; how it was run: as §1
[9] = Tmax in Sprague-Dawley rat at 30 mg/kg, po; type: ADME, organism-based; set-up: dose 30 mg/kg, route oral; conditions: in vivo; how it was run: as §2
[10] = Cmax in Sprague-Dawley rat at 30 mg/kg, po; type: ADME, organism-based; set-up: dose 30 mg/kg, route oral; conditions: in vivo; how it was run: as §1
[11] = Oral bioavailability in Sprague-Dawley rat at 30 mg/kg; type: ADME, organism-based; conditions: in vivo; how it was run: as §2

| SMILES | remaining at 0.25 h, 1 µM [1] | CLint (Liver) | remaining at 5 min, 1 µM [2] | further results |
| --- | --- | --- | --- | --- |
| Fc1ccc(-c2n[nH]c(CCCc3ccccc3)c2-c2ccncc2)cc1 | 50.3% | 81.8 µL/min/mg | 81.5% | – |
| O=C(Cc1ccccc1)Nc1[nH]nc(-c2ccc(F)cc2)c1-c1ccncc1 | 86.2% | 40.6 µL/min/mg | 90.4% | – |
| Cn1nc(NC(=O)Cc2ccccc2)c(-c2ccncc2)c1-c1ccc(F)cc1 | 65% | 68.1 µL/min/mg | 84.4% | – |
| CC(=O)Nc1onc(-c2ccc(F)cc2)c1-c1ccncc1 | 82.5% | 31.6 µL/min/mg | 92.4% | – |
| O=C(Nc1onc(-c2ccc(F)cc2)c1-c1ccncc1)c1ccccc1 | 10.9% | – | 39.6% | – |
| O=C(Cc1ccccc1)Nc1onc(-c2ccc(F)cc2)c1-c1ccncc1 | 64.3% | 91 µL/min/mg | 79.7% | – |
| O=C(CCc1ccccc1)Nc1onc(-c2ccc(F)cc2)c1-c1ccncc1 | 27.9% | 455 µL/min/mg | 32.1% | – |
| O=C(CCCc1ccccc1)Nc1onc(-c2ccc(F)cc2)c1-c1ccncc1 | 28.5% | 272 µL/min/mg | 50.7% | – |
| Nc1onc(-c2ccc(F)cc2)c1-c1ccncn1 | – | – | – | half-life [3]: 58.8 min; Tmax [4]: 30 min; Cmax [5]: 744 ng/mL; AUC(0-inf) [6]: 924 ng·h/mL; half-life [7]: 25.7 min; AUC(0-inf) [8]: 760 ng·h/mL; Tmax [9]: 200 min; Cmax [10]: 136 ng/mL |
| O=C(Cc1ccccc1)Nc1onc(-c2ccc(F)cc2)c1-c1ccncn1 | – | – | 5.6% | – |
| O=C(Cc1ccccc1F)Nc1onc(-c2ccc(F)cc2)c1-c1ccncn1 | – | – | 10% | – |
| O=C(Cc1ccccc1Cl)Nc1onc(-c2ccc(F)cc2)c1-c1ccncn1 | – | – | 5.8% | – |
| O=C(Cc1c(F)cccc1Cl)Nc1onc(-c2ccc(F)cc2)c1-c1ccncn1 | – | – | 16.1% | half-life [3]: 1120 min; Tmax [4]: 4.8 min; Cmax [5]: 363 ng/mL; AUC(0-inf) [6]: 505 ng·h/mL; bioavailability [11]: < 1%; half-life [7]: 28.4 min; AUC(0-inf) [8]: 23.7 ng·h/mL; Tmax [9]: 200 min; Cmax [10]: 0.88 ng/mL |
| Cc1ccc(C)c(CC(=O)Nc2onc(-c3ccc(F)cc3)c2-c2ccncn2)c1 | – | – | 53.9% | – |
| O=C(Cc1ccccc1Cl)Nc1onc(-c2ccc(Cl)cc2)c1-c1ccncn1 | – | – | 96.6% | – |
| O=C(Cc1ccccc1Cl)Nc1onc(-c2ccc(F)cc2F)c1-c1ccncn1 | – | – | 20.4% | – |
| Cc1cccc(-c2noc(NC(=O)Cc3ccccc3Cl)c2-c2ccncn2)c1 | – | – | 21.2% | – |
| Cc1cc(-c2noc(NC(=O)Cc3ccccc3C)c2-c2ccncn2)ccc1F | – | – | 52.6% | – |
